This note sets out measurements from ChEMBL document CHEMBL1153910, “Salicylate-urea-based soluble epoxide hydrolase inhibitors with high metabolic and chemical stabilities” (Bioorg Med Chem Lett, 2009).

For data set [1], the target named is T1, Bifunctional epoxide hydrolase 2 (Homo sapiens, UniProt P34913).
T1 sequence (P34913 whole entry): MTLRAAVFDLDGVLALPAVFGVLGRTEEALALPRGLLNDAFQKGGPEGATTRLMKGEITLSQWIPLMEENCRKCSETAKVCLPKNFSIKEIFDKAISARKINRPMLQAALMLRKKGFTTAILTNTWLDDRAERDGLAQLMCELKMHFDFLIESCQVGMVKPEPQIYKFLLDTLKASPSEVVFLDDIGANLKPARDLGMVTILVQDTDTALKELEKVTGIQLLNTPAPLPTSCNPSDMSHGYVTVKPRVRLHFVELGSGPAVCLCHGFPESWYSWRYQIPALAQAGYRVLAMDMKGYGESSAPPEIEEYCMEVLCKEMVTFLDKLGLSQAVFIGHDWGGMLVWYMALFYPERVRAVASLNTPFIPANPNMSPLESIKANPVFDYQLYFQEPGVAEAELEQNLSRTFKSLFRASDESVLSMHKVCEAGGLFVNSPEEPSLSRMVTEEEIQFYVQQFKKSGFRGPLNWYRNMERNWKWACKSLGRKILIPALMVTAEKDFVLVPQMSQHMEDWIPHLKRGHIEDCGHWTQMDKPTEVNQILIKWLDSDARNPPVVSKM
The experiment in a line: Inhibition of human soluble epoxide hydrolase by fluorescence assay. In outline: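 Recombinant human sEH was used, with inhibition measured by a kinetic fluorescent assay and reported as IC50.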

The nature of data set [2]: Tmax in dog at 0.3 mg/kg, po. In kind it is ADME, organism-based, Canis lupus familiaris. More on the design: dose 0.3 mg/kg, route oral. As to conditions: in vivo. In outline: (§1)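 Dogs were dosed by oral gavage at 0.3 mg/kg in tri-olein-rich oil. Blood concentration–time profiles were followed, and pharmacokinetic parameters were derived from those profiles.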
A short description of data set [3]: Cmax in dog at 0.3 mg/kg, po. In kind it is ADME, organism-based, Canis lupus familiaris. More on the design: dose 0.3 mg/kg, route oral. As to conditions: in vivo. In outline:
as §1

Data set [4] can be described thus: Metabolic stability in human liver S9 fraction in presence of NADPH assessed as residual parent compound remaining. In kind it is ADME, subcellular. In outline: (§2)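 Compounds were incubated with human liver S9 fraction, with or without NADPH. Residual parent compound is given as a percentage remaining.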
Data set [5] can be described thus: Chemical stability assessed as compound remaining after 7 hrs in 40 mM NaOH at 22 degC. In kind it is physicochemical. The following applies: read-out: Activity.
The nature of data set [6]: Solubility in 0.1 M sodium phosphate buffer at pH 7.4.
Data set [7] is described as follows: Metabolic stability in human liver S9 fraction in absence of NADPH assessed as residual parent compound remaining. In kind it is ADME, subcellular. In outline: as §2
Data set [8] is described as follows: Octanol-water distribution coefficient, log P of the compound. In kind it is physicochemical. In outline: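 Partitioning was between buffer-saturated 1-octanol and 0.1 M sodium phosphate buffer, pH 7.4. Compound concentration was measured in each phase, and logP = log10([octanol]/[buffer]).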
A short description of data set [9]: AUC (0 to 24 hrs) in dog at 0.3 mg/kg, po. In kind it is ADME, organism-based, Canis lupus familiaris. More on the design: time < 24 hr, dose 0.3 mg/kg, route oral. As to conditions: plasma. In outline: as §1
Data set [10] deals with Prostaglandin G/H synthase 1 (Homo sapiens) (UniProt P23219). The experiment in a line: Inhibition of COX1 at 10 uM by fluorescence assay.
Chain of Prostaglandin G/H synthase 1 (Homo sapiens) (P23219 whole entry): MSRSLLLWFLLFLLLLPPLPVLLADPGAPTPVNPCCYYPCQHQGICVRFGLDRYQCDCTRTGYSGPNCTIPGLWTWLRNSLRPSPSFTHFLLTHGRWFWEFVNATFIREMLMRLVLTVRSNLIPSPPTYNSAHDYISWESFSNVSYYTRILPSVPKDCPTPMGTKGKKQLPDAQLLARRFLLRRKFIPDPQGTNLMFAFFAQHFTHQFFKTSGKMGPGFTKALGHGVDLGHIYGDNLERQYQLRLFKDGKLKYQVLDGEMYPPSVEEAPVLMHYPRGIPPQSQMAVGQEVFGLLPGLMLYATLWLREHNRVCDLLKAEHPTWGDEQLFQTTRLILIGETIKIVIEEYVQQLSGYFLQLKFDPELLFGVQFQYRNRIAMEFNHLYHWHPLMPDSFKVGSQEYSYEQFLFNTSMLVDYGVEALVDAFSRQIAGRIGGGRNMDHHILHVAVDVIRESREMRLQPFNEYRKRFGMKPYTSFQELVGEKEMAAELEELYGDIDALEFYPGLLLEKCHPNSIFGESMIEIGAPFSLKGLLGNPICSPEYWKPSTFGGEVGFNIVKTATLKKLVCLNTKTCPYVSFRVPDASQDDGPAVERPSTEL
Data set [11] addresses T2, Prostaglandin G/H synthase 2 (Homo sapiens) (UniProt P35354).
T2 sequence (whole entry): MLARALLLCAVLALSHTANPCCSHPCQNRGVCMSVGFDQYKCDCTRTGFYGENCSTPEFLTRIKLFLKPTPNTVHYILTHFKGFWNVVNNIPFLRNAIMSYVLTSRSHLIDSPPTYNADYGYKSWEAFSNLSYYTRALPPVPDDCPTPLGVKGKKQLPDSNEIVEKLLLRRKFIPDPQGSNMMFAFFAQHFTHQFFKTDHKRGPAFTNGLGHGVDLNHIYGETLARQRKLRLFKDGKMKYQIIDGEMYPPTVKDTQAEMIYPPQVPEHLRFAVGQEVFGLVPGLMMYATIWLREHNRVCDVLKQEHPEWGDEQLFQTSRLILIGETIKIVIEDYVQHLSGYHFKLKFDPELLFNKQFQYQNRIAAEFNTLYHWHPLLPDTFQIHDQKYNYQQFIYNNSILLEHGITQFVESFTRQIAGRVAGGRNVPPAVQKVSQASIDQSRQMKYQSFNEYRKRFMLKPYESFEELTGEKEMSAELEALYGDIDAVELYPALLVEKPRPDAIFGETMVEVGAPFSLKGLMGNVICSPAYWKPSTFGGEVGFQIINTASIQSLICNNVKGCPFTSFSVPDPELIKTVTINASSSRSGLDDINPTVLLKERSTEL
The experiment in a line: Inhibition of COX2 at 10 uM by fluorescence assay.

Data set [12] is described as follows: Half life in dog at 0.3 mg/kg, po. More on the design: dose 0.3 mg/kg, route oral. In kind it is ADME, organism-based, Canis lupus familiaris. The following applies: in vivo. In outline: as §1
Data set [13] can be described thus: AUC (0 to infinity) in dog at 0.3 mg/kg, po. In kind it is ADME, organism-based, Canis lupus familiaris. Set-up: time infinity, dose 0.3 mg/kg, route oral. The following applies: plasma. In outline: as §1
Data set [14] in a line: Chemical stability assessed as compound hydrolysis after 15 mins in 40 mM NaOH at 22 degC. In kind it is physicochemical. As to conditions: 0.25 h.
A short description of data set [15]: Chemical stability in 40 mM NaOH at 22 degC. In kind it is physicochemical.

Converted amounts (≈) assume the structure as drawn. The source made the active and inactive calls. No cut-off for these calls is given here.

For the compound `CN1CCN(C(=O)c2cccc(NC(=O)NC34CC5CC(CC(C5)C3)C4)c2)CC1`, the IC50 (as a rule, the concentration needed to halve the response being measured) in data set [1] was found to be 35 nM.

With `COC(=O)c1cccc(NC(=O)NC23CC4CC(CC(C4)C2)C3)c1`, inhibition in data set [1] was half-maximal at 14 nM (IC50).

Compound `COc1cccc(NC(=O)NC23CC4CC(CC(C4)C2)C3)c1` had an IC50 in [1] of 4.7 nM.

`COC(=O)c1ccc(NC(=O)NC23CC4CC(CC(C4)C2)C3)cc1O` gave an IC50 in [1] of 2.8 nM. Also, in data set [2], the Tmax (usually the time at which the peak concentration occurs) is 1 h. For the same compound, the Cmax (in general, the maximum level reached in the sampled fluid or tissue) in [3] stood at 45 nM. Also, the values for the Stability in data set [4] and in data set [7] were 89% and 93%, respectively. Besides, in data set [5], the remaining at 7 h is 80%. In addition, the solubility – broadly, how much of the substance goes into solution per volume – in [6] is 200 µg/mL (≈ 581 µM). For the same compound, in data set [8], the logP (usually a log measure of how a compound divides between an organic and an aqueous phase) was more than 4.1. For the same compound, the AUC(0-t) – broadly, the area under the concentration-time curve up to a stated or last time point – at 24 h in data set [9] is 0.189 µM·h. Further, the outcome in [10] and in data set [11] was inactive. Besides, the half-life – broadly, how long it takes for the measured level to halve – in [12] was 7.9 h. In addition, in data set [13], the AUC(0-inf) (in general, the area under the concentration-time curve extrapolated to infinity) was 0.209 µM·h.

On to `COC(=O)CCCc1ccc(NC(=O)NC23CC4CC(CC(C4)C2)C3)cc1`, for which the IC50 in data set [1] was 3.1 nM.

On to `O=C(Nc1ccc(C(=O)O)c(O)c1)NC12CC3CC(CC(C3)C1)C2`, for which the IC50 in data set [1] came out at 71 nM. In [6], this compound gave a solubility of 199000 µg/mL (≈ 602000 µM). The logP in data set [8] (read-out: logP) was found to be 1.6.

The compound `O=C(Nc1ccc(O)cc1)NC12CC3CC(CC(C3)C1)C2` displayed an IC50 in data set [1] of 24 nM.

For the compound `O=C(Nc1ccccc1)NC12CC3CC(CC(C3)C1)C2`, the IC50 in data set [1] came to 17 nM.

In the case of `O=C(Nc1ccccc1O)NC12CC3CC(CC(C3)C1)C2`, half-maximal inhibition in data set [1] (IC50) was put at 139 nM.

As to `O=C(Nc1cccc(OC(=O)c2ccccc2)c1)NC12CC3CC(CC(C3)C1)C2`, in data set [1], 5.1 nM corresponded to half-maximal inhibition (IC50).

`COC(=O)c1cc(NC(=O)NC23CC4CC(CC(C4)C2)C3)ccc1O` displayed an IC50 in data set [1] of 12 nM. Further, the results for the Stability in data set [4] and in data set [7] were 51% and 46%, respectively.

`O=C(O)CCCCCCCCCCCNC(=O)NC12CC3CC(CC(C3)C1)C2`: in [2], the time of peak concentration (Tmax) came out at 0.5 h. Besides, the highest concentration (Cmax) in data set [3] worked out at 18 nM. This compound also showed an AUC(0-t) at 24 h in [9] of 0.0522 µM·h. Besides, the half-life in [12] was 2.9 h. In addition, the AUC(0-inf) in [13] came to 0.0524 µM·h.

In [1], `CC(=O)Oc1ccc(NC(=O)NC23CC4CC(CC(C4)C2)C3)cc1` showed an IC50 of 3.9 nM. In addition, the Stability in [4] is recorded as less than 0.1%; in [7], less than 0.1%; in [14], “Unstable”.

`COc1ccc(NC(=O)NC23CC4CC(CC(C4)C2)C3)cc1` yielded an IC50 in data set [1] of 14 nM.

With `CC(=O)Oc1cccc(NC(=O)NC23CC4CC(CC(C4)C2)C3)c1`, in [1], the IC50 was determined as 5.8 nM.

Compound `O=C(Nc1ccc(OC(=O)c2ccccc2)cc1)NC12CC3CC(CC(C3)C1)C2` yielded an IC50 in [1] of 11 nM. Moreover, the Stability was 31% in [4], 32% in data set [7] and “Unstable” in data set [14].

Consider `CCOCCOCCOc1cccc(NC(=O)NC23CC4CC(CC(C4)C2)C3)c1`, for which the Stability in data set [4] was 56%.

`O=C(Nc1ccc(O)c(C(=O)O)c1)NC12CC3CC(CC(C3)C1)C2` yielded an IC50 in data set [1] of 116 nM.

Compound `COC(=O)Cc1ccc(NC(=O)NC23CC4CC(CC(C4)C2)C3)cc1` yielded an IC50 in [1] of 4 nM.

Take `COc1ccccc1NC(=O)NC12CC3CC(CC(C3)C1)C2`: in data set [1], the IC50 is 8540 nM.

For the compound `COC(=O)CCc1ccc(NC(=O)NC23CC4CC(CC(C4)C2)C3)cc1`, it took 2.2 nM to reach half-maximal inhibition in data set [1] (IC50).

Turning to `O=C(O)CCc1ccc(NC(=O)NC23CC4CC(CC(C4)C2)C3)cc1`, the IC50 in data set [1] was 126 nM.

Take `O=C(Nc1cccc(C(=O)N2CCOCC2)c1)NC12CC3CC(CC(C3)C1)C2`: the IC50 in [1] is 25 nM.

As for `COC(=O)c1ccc(NC(=O)NC23CC4CC(CC(C4)C2)C3)cc1`, the IC50 in data set [1] stood at 4.1 nM. For the same compound, the Stability in data set [4] worked out at 95%; in data set [7] it was 97%. For the same compound, the solubility in [6] turned out to be 400 µg/mL (≈ 1220 µM). The compound also had a logP in [8] of more than 3.9. Besides, in data set [15], the half-life is 2 h.

In data set [1], `O=C(Nc1cccc(C(=O)N2CCC(N3CCOCC3)CC2)c1)NC12CC3CC(CC(C3)C1)C2` came in with a half-maximal inhibitory concentration (IC50) of 29 nM.

`O=C(O)Cc1ccc(NC(=O)NC23CC4CC(CC(C4)C2)C3)cc1` showed an IC50 in data set [1] of 392 nM.

Regarding `O=C(Nc1ccc(C(=O)O)cc1)NC12CC3CC(CC(C3)C1)C2`, the IC50 in data set [1] is 1410 nM.

As to `O=C(Nc1cccc(C(=O)O)c1)NC12CC3CC(CC(C3)C1)C2`, in data set [1], the IC50 came to 365 nM.

The compound `O=C(Nc1cccc(O)c1)NC12CC3CC(CC(C3)C1)C2` displayed a half-inhibitory concentration (IC50) in [1] of 28 nM.

For the compound `O=C(O)CCCc1ccc(NC(=O)NC23CC4CC(CC(C4)C2)C3)cc1`, the IC50 in [1] stood at 19.9 nM.
